What all share (type): functional
For test [1], the system named is Mycolicibacterium fortuitum. The experiment in a line: Antimycobacterial activity against Mycobacterium fortuitum. In outline:
(§1)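 MIC in Middlebrook 7H9 broth with 10% OADC; strains from University of Wisconsin-La Crosse culture collection; rifampin as positive control; reported MIC is compiled from geometric means of three separate runs.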

Test [2] concerns Mycolicibacterium smegmatis. Kind of test: Antimycobacterial activity against Mycobacterium smegmatis.
For another test, the system named is Staphylococcus aureus. Kind of test: Antibacterial activity against Staphylococcus aureus ATCC 29213 by CLSI method.
A further test deals with Escherichia coli. Kind of test: Antibacterial activity against Escherichia coli […] by CLSI method.
The test system of another test is Bacillus cereus. Kind of test: Antibacterial activity against Bacillus cereus by CLSI method.
The next test relates to Mycobacteroides chelonae. The experiment in a line: Antimycobacterial activity against Mycobacterium chelonae. In outline:
as §1

The test system of test [3] is Mycobacterium intracellulare. The experiment in a line: Antimycobacterial activity against Mycobacterium intracellulare. In outline:
as §1

A further test concerns Mycobacterium avium. Kind of test: Antimycobacterial activity against Mycobacterium avium. In outline: as §1
The next test concerns Mycobacterium kansasii. The experiment in a line: Antimycobacterial activity against Mycobacterium kansasii. In outline: as §1
In test [4] the test system is Mycobacterium tuberculosis. Kind of test: Antimycobacterial activity against Mycobacterium tuberculosis H37Rv after 7 days by BacTiter-Glo method. The conditions noted are these: 168 h. In outline:
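Strain H37Rv in 384-well plates, Middlebrook 7H12 broth with palmitate and 0.5% BSA; compounds diluted in medium to 2× final concentration; inoculum 1-2 × 10⁵ CFU/mL; amikacin positive control on every plate; 7 days at 37 °C, ~95% humidity; compound autofluorescence pre-read (ex 535/em 590 nm); BacTiter-Glo reagent added, 20 min room temperature, luminescence read.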

Test [5] relates to Mycobacterium tuberculosis. Kind of test: Ratio of ethambutol MIC to compound MIC for Mycobacterium tuberculosis H37Rv after 7 days by BacTiter-Glo method.
Test [6] concerns Mycolicibacterium smegmatis. The experiment in a line: Ratio of rifampin MIC to compound MIC for Mycobacterium smegmatis.

≈ marks a conversion by molar mass, not a printed value.

Broadly, the MIC is the smallest concentration in the dilution series that meets the test's criterion for growth inhibition. As for `CCOC(=O)[C@@H]1C[C@H]1C(=O)c1ccc(C(C)(C)C)cc1`, the MIC was 64 µg/mL (≈ 233 µM) in [1], 16 µg/mL (≈ 58.3 µM) in test [2], 64 µg/mL (≈ 233 µM) against Staphylococcus aureus and over 128 µg/mL in the test on Escherichia coli.
Take `CC(C)N(C(=O)/C=C\Sc1ccc(C(C)(C)C)cc1)C(C)C`: the minimal inhibitory concentration (MIC) in the test on Bacillus cereus was over 128 µg/mL; in test [2] it was 64 µg/mL (≈ 200 µM); in the test with Staphylococcus aureus, over 128 µg/mL; in the test with Escherichia coli, over 128 µg/mL.
Turning to `CC(C)=CCOC(=O)/C=C/C(=O)c1ccc(C(C)(C)C)cc1`, the MIC is 64 µg/mL (≈ 213 µM) in test [1]; over 128 µg/mL in test [2]; 0.5 µg/mL (≈ 1.66 µM) against Staphylococcus aureus; over 128 µg/mL against Escherichia coli; 32 µg/mL (≈ 107 µM) against Mycobacteroides chelonae; over 128 µg/mL in [3]. Also, the minimal inhibitory concentration (MIC) in the test with Mycobacterium avium and against Mycobacterium kansasii was over 128 µg/mL throughout.
Take `O=C(O)/C=C\Sc1nc2ccccc2s1`: the minimum inhibitory concentration (MIC) (with Bacillus cereus; in [2]; in the test on Staphylococcus aureus; against Escherichia coli) was over 128 µg/mL in each case.
`CN(C(=O)/C=C\Sc1ccc(C(C)(C)C)cc1)c1ccccc1`: the MIC against Bacillus cereus is over 128 µg/mL; in [2], 32 µg/mL (≈ 98.3 µM); against Staphylococcus aureus, over 128 µg/mL; in the test with Escherichia coli it was over 128 µg/mL.
Consider `CCOC(=O)C#CC(=O)c1ccc(C(C)(C)C)cc1`, for which the MIC (in test [1]; against Bacillus cereus; in test [2]; against Staphylococcus aureus; with Escherichia coli; in the test with Mycobacteroides chelonae) was over 128 µg/mL in each case. The MIC (in test [3]; against Mycobacterium avium; in the test on Mycobacterium kansasii) was over 128 µg/mL throughout.
Turning to `CC(C)(C)c1ccc(C(=O)/C=C/C(=O)O)cc1`, the minimum inhibitory concentration (MIC) is over 125 µg/mL in test [1], over 128 µg/mL in [2], 32 µg/mL (≈ 138 µM) in the test on Staphylococcus aureus and over 128 µg/mL with Escherichia coli.
`CC(C)(C)c1ccc(S/C=C\C(=O)OCC2CC2)cc1`: the MIC with Bacillus cereus was 128 µg/mL (≈ 441 µM); in test [2], 16 µg/mL (≈ 55.1 µM); with Staphylococcus aureus it was over 128 µg/mL; with Escherichia coli, over 128 µg/mL.
As for `CN(C)[C@@H]1C(O)=C(C(N)=O)C(=O)[C@@]2(O)C(O)=C3C(=O)c4c(O)cccc4[C@@](C)(O)[C@H]3C[C@@H]12` [TETRACYCLINE], the MIC was 0.25 µg/mL (≈ 0.563 µM) in the test with Staphylococcus aureus and 1 µg/mL (≈ 2.25 µM) in the test with Escherichia coli.
`CC(C)(C)c1ccc(S/C=C\C(=O)O)cc1`: the MIC against Bacillus cereus was 128 µg/mL (≈ 542 µM); in test [2], over 128 µg/mL; in the test with Staphylococcus aureus, over 128 µg/mL; against Escherichia coli it was over 128 µg/mL.
On to `CCOC(=O)[C@@H]1O[C@H]1C(=O)c1ccc(C(C)(C)C)cc1`, for which the MIC in test [1] was over 128 µg/mL; in test [2] it was 128 µg/mL (≈ 463 µM); against Staphylococcus aureus it was 32 µg/mL (≈ 116 µM); in the test with Escherichia coli, over 128 µg/mL.
With `CO[C@H]1/C=C/O[C@@]2(C)Oc3c(C)c(O)c4c(O)c(c(/C=N/N5CCN(C)CC5)c(O)c4c3C2=O)NC(=O)/C(C)=C\C=C\[C@H](C)[C@H](O)[C@@H](C)[C@@H](O)[C@@H](C)[C@H](OC(C)=O)[C@@H]1C` [RIFAMPIN], the minimal inhibitory concentration (MIC) is 32 µg/mL (≈ 38.9 µM) in test [1]; under 0.03 µg/mL in test [4]; 64 µg/mL (≈ 77.8 µM) in test [2]; 32 µg/mL (≈ 38.9 µM) with Mycobacteroides chelonae; 1 µg/mL (≈ 1.22 µM) in test [3]; 2 µg/mL (≈ 2.43 µM) in the test on Mycobacterium avium. This molecule returned a minimal inhibitory concentration (MIC) with Mycobacterium kansasii of 0.5 µg/mL (≈ 0.608 µM).
In test [4], `CC[C@@H](CO)NCCN[C@@H](CC)CO` [ETHAMBUTOL] displayed a minimum inhibitory concentration (MIC) of 1.2 µg/mL (≈ 5.87 µM).
For `CC(C)(C)c1ccc(S/C=C\C(=O)Nc2ccccc2)cc1`, the MIC (in the test with Bacillus cereus; in [2]; in the test on Staphylococcus aureus; in the test on Escherichia coli) was over 128 µg/mL throughout.
As to `CN(C)C(=O)/C=C\Sc1ccc(C(C)(C)C)cc1`, the MIC is 16 µg/mL (≈ 60.7 µM) against Bacillus cereus, 64 µg/mL (≈ 243 µM) in [2], over 128 µg/mL in the test with Staphylococcus aureus and over 128 µg/mL against Escherichia coli.
As for `CCOC(=O)CCCc1ccc(C(C)(C)C)cc1`, the minimum inhibitory concentration (MIC) in test [1] was 32 µg/mL (≈ 129 µM); in [2], 64 µg/mL (≈ 258 µM); against Staphylococcus aureus, over 128 µg/mL; against Escherichia coli, over 128 µg/mL; in the test with Mycobacteroides chelonae, 32 µg/mL (≈ 129 µM); in test [3], over 128 µg/mL. Further, the MIC is over 128 µg/mL against Mycobacterium avium and 128 µg/mL (≈ 515 µM) in the test with Mycobacterium kansasii.
In the case of `CCOC(=O)c1ccccc1C(=O)c1ccc(C(C)(C)C)cc1`, the MIC (in [1]; in test [2]; against Staphylococcus aureus; against Escherichia coli; against Mycobacteroides chelonae; in test [3]) was over 128 µg/mL each time. Besides, the MIC in the test with Mycobacterium avium and in the test on Mycobacterium kansasii was over 128 µg/mL in each case.
With `CC(C)(C)c1ccc(S/C=C\C(=O)NC2CC2)cc1`, the MIC (against Bacillus cereus; in test [2]; in the test on Staphylococcus aureus; in the test on Escherichia coli) was over 128 µg/mL each time.
Turning to `CCOC(=O)/C=C\C(=O)c1ccc(C(C)(C)C)cc1`, the minimal inhibitory concentration (MIC) in test [1] was 8 µg/mL (≈ 30.7 µM); in test [4] it was 0.8 µg/mL (≈ 3.07 µM); against Bacillus cereus, 8 µg/mL (≈ 30.7 µM); in test [2], 8 µg/mL (≈ 30.7 µM); against Staphylococcus aureus, 4 µg/mL (≈ 15.4 µM); against Escherichia coli it was over 128 µg/mL. Also, the MIC in the test with Mycobacteroides chelonae was 16 µg/mL (≈ 61.5 µM); in [3] it was 8 µg/mL (≈ 30.7 µM); in the test on Mycobacterium avium, 32 µg/mL (≈ 123 µM); in the test on Mycobacterium kansasii, 64 µg/mL (≈ 246 µM). In addition, the Ratio in [5] was determined as 1.5; in test [6] it was 8.
Consider `CC(C)N(C(=O)/C=C\Sc1nc2ccccc2s1)C(C)C`, for which the minimal inhibitory concentration (MIC) (against Bacillus cereus; in [2]; with Staphylococcus aureus; with Escherichia coli) was over 128 µg/mL throughout.
As to `CCOC(=O)CCSc1ccc(C(C)(C)C)cc1`, the minimal inhibitory concentration (MIC) (in test [1]; in the test on Bacillus cereus; in test [2]; in the test on Staphylococcus aureus; against Escherichia coli; against Mycobacteroides chelonae) was over 128 µg/mL in each case. The minimum inhibitory concentration (MIC) (in [3]; in the test on Mycobacterium avium; against Mycobacterium kansasii) was over 128 µg/mL throughout.
With `NNC(=O)c1ccncc1` [ISONIAZID], in test [4], 0.25 µg/mL (≈ 1.82 µM) was the least that counted as inhibitory (MIC).
Regarding `CCOC(=O)/C=C\C(=O)c1cc2ccccc2s1`, the MIC in test [1] was 16 µg/mL (≈ 61.5 µM); in [4], 0.4 µg/mL (≈ 1.54 µM); in test [2], 4 µg/mL (≈ 15.4 µM); against Staphylococcus aureus, 1 µg/mL (≈ 3.84 µM); against Escherichia coli, 128 µg/mL (≈ 492 µM); with Mycobacteroides chelonae, 8 µg/mL (≈ 30.7 µM). Besides, the minimal inhibitory concentration (MIC) in [3] amounted to 4 µg/mL (≈ 15.4 µM); in the test on Mycobacterium avium, 16 µg/mL (≈ 61.5 µM); with Mycobacterium kansasii it was 8 µg/mL (≈ 30.7 µM). Moreover, the Ratio in test [5] was 3; in test [6], 16.
For the molecule `CCOC(=O)/C=C/Cc1ccc(C(C)(C)C)cc1`, the MIC is over 128 µg/mL in test [1]; over 128 µg/mL in test [2]; 16 µg/mL (≈ 64.9 µM) in the test on Staphylococcus aureus; over 128 µg/mL with Escherichia coli; over 128 µg/mL against Mycobacteroides chelonae; over 128 µg/mL in [3]. Also, the minimum inhibitory concentration (MIC) in the test with Mycobacterium avium and in the test with Mycobacterium kansasii was over 128 µg/mL throughout.
Regarding `CCOC(=O)/C=C/C(=O)c1ccc(C(C)(C)C)cc1`, the MIC in [1] is 4 µg/mL (≈ 15.4 µM); in test [4] it was 0.8 µg/mL (≈ 3.07 µM); with Bacillus cereus, 4 µg/mL (≈ 15.4 µM); in [2] it was 8 µg/mL (≈ 30.7 µM); in the test on Staphylococcus aureus it was 2 µg/mL (≈ 7.68 µM); against Escherichia coli, over 128 µg/mL. Further, the MIC in the test on Mycobacteroides chelonae turned out to be 8 µg/mL (≈ 30.7 µM); in test [3], 4 µg/mL (≈ 15.4 µM); against Mycobacterium avium it was 16 µg/mL (≈ 61.5 µM); against Mycobacterium kansasii it was 32 µg/mL (≈ 123 µM). Further, the Ratio worked out at 1.5 in test [5] and 8 in test [6].
For the molecule `CNC(=O)/C=C\Sc1ccc(C(C)(C)C)cc1`, the MIC is 128 µg/mL (≈ 513 µM) in the test on Bacillus cereus, over 128 µg/mL in test [2], over 128 µg/mL with Staphylococcus aureus and over 128 µg/mL against Escherichia coli.
Turning to `CCOC(=O)/C=C\Sc1ccc(C(C)(C)C)cc1`, the minimal inhibitory concentration (MIC) in the test on Bacillus cereus is over 128 µg/mL; in test [2], 16 µg/mL (≈ 60.5 µM); in the test on Staphylococcus aureus, over 128 µg/mL; against Escherichia coli, over 128 µg/mL.
With `CCOC(=O)CCC(=O)c1ccc(C(C)(C)C)cc1`, the minimal inhibitory concentration (MIC) (in test [1]; in test [2]; in the test with Staphylococcus aureus; against Escherichia coli; with Mycobacteroides chelonae; in test [3]) was over 128 µg/mL each time. The MIC with Mycobacterium avium and against Mycobacterium kansasii was over 128 µg/mL throughout.

The values are drawn from ChEMBL document CHEMBL3091406, “Design and synthesis of novel antimicrobials with activity against Gram-positive bacteria and mycobacterial species, including M. tuberculosis” (2013).
